Screening results deposited in PubChem BioAssay by several laboratories.
The list is not random: actives were taken first. Their share in the collection is about 4.6%.
WT yeast gro inh – growth inhibition of WT yeast, mitochondrial fusion screen. inhibition, % at 10 µM. actives 2.1% (n = 190,000). mitochondrial fusion phenotypic screen, WT strain. AID 1362; in the data active = inhibition above about 58%; tested in S. cerevisiae
Arbovirus anti – antivirals against arbovirus infection | arbovirus infection cell-based antiviral screen | inhibition, % at 10 µM | actives 0.37% (n = 200,000); in the data active = inhibition above about 30%
RAM network inh – inhibitors of the yeast RAM network; actives 1.8% (n = 190,000); inhibition, % at 50 µM; S. cerevisiae dse1pr::URA3 reporter, 5-FOA growth OD615, 2 d; analog-sensitive cbk1-as2 kinase mutant strain;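 active = inhibition above a set limit, 3 SD over mean compound inhibition, cut at about 8.4% in these data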;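 note: inhibition rescues growth on 5-FOA so higher OD means more RAM inhibition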
NCF1 inh – inhibitors of human p47phox binding; p47phox/p22phox peptide binding, fluorescence polarization, 2 h; actives 0.53% (n = 220,000); inhibition, % at 24.7 µM;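 active = inhibition above about 30%, limit read from the data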
Biofilm kill mix – mixture kills Candida albicans biofilm cells; C. albicans biofilm persisters + clotrimazole, fluorescence viability; primary screen in compound mixtures of four per well; inhibition, % at 7.6 µM; actives 0.02% (n = 120,000); AID 1242;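 active = inhibition above 30.3% in the primary screen of four-compound pools, then above 30% when the compound was retested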;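 note: compounds exposed to preformed 24 h biofilms for 48 h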
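Incubation: 24 h biofilm formation, then 48 h compound exposure, 37 °C | Material: C. albicans biofilms | Buffer or medium: RPMI/MOPS medium, pH 7.0 | Measured by: 2-h Alamar Blue fluorescence, 535/590 nm excitation/emission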
Hck-Nef inh – inhibitors of human Hck kinase activated by Nef; P08631; inhibition, % at 20 µM; Recombinant Hck-YEEI plus Nef, Z-Lyte FRET kinase assay; actives 0.68% (n = 220,000); AID 463187;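 active = Hck-Nef kinase inhibition above about 50%, limit read from the data; inactive = inhibition below that limit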
Target sequence (P08631 whole entry, looked up): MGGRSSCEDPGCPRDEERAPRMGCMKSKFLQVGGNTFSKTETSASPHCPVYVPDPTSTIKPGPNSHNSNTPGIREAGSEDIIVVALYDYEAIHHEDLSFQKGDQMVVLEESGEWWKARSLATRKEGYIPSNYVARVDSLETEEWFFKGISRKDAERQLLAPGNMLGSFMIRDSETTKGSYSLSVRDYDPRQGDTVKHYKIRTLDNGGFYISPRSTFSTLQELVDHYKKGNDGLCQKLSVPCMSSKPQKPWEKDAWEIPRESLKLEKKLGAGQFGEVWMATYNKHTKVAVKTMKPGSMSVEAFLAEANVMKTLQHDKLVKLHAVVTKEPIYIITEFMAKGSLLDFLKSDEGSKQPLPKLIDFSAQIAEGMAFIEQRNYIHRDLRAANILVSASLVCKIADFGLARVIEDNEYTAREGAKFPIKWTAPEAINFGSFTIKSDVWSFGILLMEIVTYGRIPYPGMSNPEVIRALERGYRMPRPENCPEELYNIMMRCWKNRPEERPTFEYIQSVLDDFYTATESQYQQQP
A number is an active result; n = inactive; x = no result shown.

SMILES	WT yeast gro inh	Arbovirus anti	RAM network inh	NCF1 inh	Biofilm kill mix	Hck-Nef inh
Cc1cc(N)ccc1-n1c(C)ccc1C	n	n	n	n	x	n
Cc1ccc2sc(N(CCCN(C)C)C(=O)CN3C(=O)c4ccccc4C3=O)nc2c1C	94.2	n	n	n	n	n
O=C(CN1C(=O)CCC1=O)NNc1ccc2ccccc2c1	71	n	n	n	n	n
COc1ccc(/C=C2\SC(=O)N(CC(=O)NNC(=O)c3ccccc3O)C2=O)cc1	n	n	n	n	n	n
O=C(CCn1c(=O)c2ccccc2n(CC(=O)NC2CCCC2)c1=O)NCCc1ccc(Cl)cc1	n	n	n	n	x	n
COc1cc(C2NCC(c3ccc(Cl)cc3Cl)c3c2[nH]c2ccccc32)cc(OC)c1OC (stereo not given)	82	n	n	n	n	n
O=C(Cn1cnc2ccccc21)N/N=C/c1cccc([N+](=O)[O-])c1	n	n	n	n	n	n
COc1cccc(-n2c(C)cc(/C=C3/C(=N)N4C(=NC3=O)SN=C4S(C)(=O)=O)c2C)c1	n	40	n	n	n	n
O=[N+]([O-])c1cccc(S(=O)(=O)N/N=C/c2ccc(O)cc2)c1	n	n	n	n	n	n
CN(C)CCCN(C(=O)CCc1ccccc1)c1nc2c(F)cccc2s1	60.1	n	n	n	n	n
CCOC(=O)Cn1c(=NC(=O)c2ccc([N+](=O)[O-])s2)sc2ccccc21	65	n	n	n	n	n
Fc1ccc(CCNC(=S)Nc2ccc(F)c(Cl)c2)cc1	77	n	n	n	n	n
CC(C)(C)c1ccc(OCc2nc(-c3ccccn3)no2)c(Br)c1	80	n	n	n	x	n
CCC[C@@H]1C[C@@]1(CCC)[C@@H](NP(=O)(c1ccccc1)c1ccccc1)c1ccc(C(=O)OC)cc1	68	n	n	n	n	n
O=C(O)c1ccc(-c2nc(-c3ccc(Cl)c(Cl)c3)cs2)cc1	74.8	n	n	n	n	n
COc1ccc(-c2csc(Nc3ncccc3C)n2)cc1	76	n	n	n	n	n
O=C(Nc1cccnc1)c1cccc(F)c1	n	n	n	n	n	n
O=Cc1ccc(N2CCCC2)c([N+](=O)[O-])c1	n	n	n	n	n	n
CCOC(=O)c1ccc(NC(=O)CN2C(=O)C(CC)SC(CC)C2=O)cc1 (stereo not given)	n	n	9.6	n	n	n
CCOC(=O)C1=C(C)NC(C)=C(C(=O)OCC)C1c1cccs1	n	n	n	n	n	n
Cc1ccc(S(=O)(=O)Nc2ccccc2CNc2ccccn2)cc1	n	n	n	n	n	n
O=C(NCc1ccccc1)C1=C[C@@H](c2ccc(Br)cc2)C[C@@H](OCc2ccc(CO)cc2)O1	n	n	8.8	n	n	n
FC(F)(F)c1cc(CCN2C(=S)NC[C@@H]2Cc2ccccc2)cc(C(F)(F)F)c1	64	n	n	n	n	n
Cc1ccc(O)c(C(=O)c2cnn(C(=O)COc3ccc(Cl)cc3)c2)c1	n	n	n	n	n	n
Cc1ccc2nc(Cl)c(/C=N/NC(=O)[C@H]3C[C@@H]3c3ccccc3)cc2c1	n	n	n	31	n	n
SMILES	WT yeast gro inh	Arbovirus anti	RAM network inh	NCF1 inh	Biofilm kill mix	Hck-Nef inh
COc1ccc(/C=C/C(=O)Nc2cc(C(F)(F)F)ccc2Cl)cc1OC	n	32	n	n	n	n
O=C1CCCCC/C1=N/Nc1ccc(OCc2ccccc2)cc1	x	x	x	n	n	n
CC1(c2ccc(Cl)cc2Cl)OCC(Cn2ccnc2)O1 (stereo not given)	73	n	n	n	x	n
Clc1cccc(CSc2nnc(-c3sccc3-n3cccc3)o2)c1	n	n	8.9	n	x	n
Cc1ccc(-n2cccc2/C=C2/C(=N)N3C(=NC2=O)SN=C3S(C)(=O)=O)cc1	n	47	n	n	n	n
COc1cccc(NC(=O)C2(S(=O)(=O)c3ccc(Cl)cc3)CC2)c1	x	x	x	n	n	n
COc1ccc(N2C(=O)CCC(C(=O)N3CCN(c4ccccn4)CC3)C2c2ccc(F)cc2)cc1 (stereo not given)	n	n	n	n	n	n
O=C(CNc1ccc2ccccc2c1)N/N=C/c1ccc(C(=O)O)cc1	n	n	n	n	n	n
COc1ccc(CNC(=O)COC(=O)c2ccccn2)cc1	n	n	n	n	n	n
CCc1ccc(-c2csc(NC(=O)Oc3ccccc3)n2)cc1	n	n	n	30	n	n
COc1ccc(/C=C/C(=O)Nc2ccccc2C(=O)O)cc1OC	n	58	n	n	n	n
Cc1cc(NC(=O)CCC(=O)N(CC(=O)NC2CCCC2)c2cccc(C)c2C)no1	x	x	x	x	x	n
COCCCN1C(=O)CC(C(=O)OC)=C1C	n	n	n	n	n	n
Cc1ccc2cc(CN(Cc3cccs3)C(=O)c3ccco3)c3nnnn3c2c1C	58.5	n	n	n	n	n
O=C(NC1CCCC1)C(=O)N(c1ccccc1F)C(C(=O)NCC1CCCO1)c1cccs1 (stereo not given)	n	n	n	n	n	n
NC(=O)C1(N2CCCCC2)CCN(c2nc(-c3ccc(Br)cc3)cs2)CC1	65	n	n	n	x	n
C=CCn1c(SCC(=O)Nc2ccc(NC(=O)c3ccco3)c(OC)c2)nnc1-c1ccncc1	n	n	n	94.2	x	n
COc1ccccc1OCCCOc1c(C)cc(C)cc1Br	n	n	n	n	n	n
CCOc1ccc(NC(=O)Cn2cncc2-c2ccc([N+](=O)[O-])cc2)cc1	n	n	n	44.8	n	n
O=C1C2C3C=CC(C3=C(c3ccccc3)c3ccccc3)C2C(=O)N1CCO (stereo not given)	n	n	n	n	x	n
CCOc1cc(C2/C(=C(/O)c3ccc(OC(C)C)cc3)C(=O)C(=O)N2CCCOC)ccc1O (stereo not given)	n	n	8.5	n	x	n
Cc1onc(-c2c(F)cccc2Cl)c1C(=O)Nc1sc2c(c1C(N)=O)CCC2	67	n	n	n	x	n
O=C(COC(=O)Cc1ccsc1)NCC1CCCCC1	n	n	n	n	x	n
COc1ccc(C(=O)C2CCCN(C(=O)C3=CCCC3)C2)cc1OC (stereo not given)	n	n	n	n	n	n
CN=C(Nc1cccc(Cl)c1)SC1CC(=O)N(c2ccc(OC)cc2)C1=O (stereo not given)	n	n	n	n	n	n
SMILES	WT yeast gro inh	Arbovirus anti	RAM network inh	NCF1 inh	Biofilm kill mix	Hck-Nef inh
Cc1ccccc1Nc1cc2ccccc2c(=O)[nH]1	66	n	n	n	x	n
COc1ccc(/C=C2\SC(=O)N(CC(=O)NNC(=O)c3ccccc3O)C2=O)cc1OC	n	n	n	34	n	n
O=C(CNC(=O)C12CC3CC(CC(C3)C1)C2)N1CCN(S(=O)(=O)/C=C/c2ccccc2)CC1	n	n	n	n	n	n
CCCc1cc(NCCCN2CCOCC2)n2c(nc3ccccc32)c1C#N	n	n	n	n	n	101
Cc1cc(=O)oc(C)c1C(=O)Nc1ccc2ncccc2c1	n	n	n	n	x	n
NS(=O)(=O)c1ccc(NC2=CC(c3ccc([N+](=O)[O-])cc3)N(c3ccc(S(N)(=O)=O)cc3)C2=O)cc1 (stereo not given)	x	x	x	n	n	n
O=C(CSc1nccc(=O)[nH]1)Nc1ccc(F)c([N+](=O)[O-])c1	n	n	n	n	n	n
CC1CC(CN)CC(CO)C1 (stereo not given)	n	n	n	n	n	n
